Test results taken from article PMC6087491 (Bioorganic & medicinal chemistry, 2018).
Like-named read-outs stand apart in the source and are kept apart here.

What was measured:
[1] = system: CAR cell line; assay: MTT antiproliferative assay against cisplatin-resistant oral squamous; type: cell-based, human
Method in brief: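 Cells are a CAL27-derived line selected through 10 cycles of 10–80 μM cisplatin and maintained in DMEM/10% FBS with penicillin, streptomycin, 2 mM L-glutamine and 80 μM cisplatin. They were seeded at 2×10^4 cells/well and exposed to 0–100 μM test compound (0.5% DMSO vehicle) for 48 or 72 h. MTT (500 μg/ml) was added for 4 h at 37 °C, formazan was dissolved in DMSO, and A570 was read. Viability is expressed as % of control.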

[2] = Toxicity monitoring and blood biochemical analysis in CAR xenograft nude mice; type: in vivo, BALB/c nude mice
[3] = system: CAR xenograft; assay: In vivo antitumor activity in CAR xenograft nude mouse model; parameters: species or system BALB/c nude mice
Method in brief: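 Male 4-week-old BALB/c nude mice; CAR cells (cisplatin-resistant CAL27, cultured with 80 μM cisplatin), 1×10^7/mouse in medium:Matrigel 1:1, injected s.c. into flank. At ~50 mm3 (day 22), randomised into four groups; test compound oral 25, 50 or 100 mg/kg once daily ×30 in 1,2-propanediol; controls vehicle only. Caliper tumor size ([…]); tumors excised, weighed day 31.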

[4] = Preliminary pharmacokinetic study of compound 12 in rats; conditions: single oral 100 mg/kg, PO-1 and PO-2 formulations, 0.5-24 h
[5] = read-out: IC50 (concentration for 50% antiproliferative effect), CAR cells, 48 h
[6] = read-out: IC50 (concentration for 50% antiproliferative effect), CAR cells, 72 h

Molecule	IC50 [1, 5] [µM]	IC50 [1, 6] [µM]	also measured
4-[(E)-2-(3,5-dimethoxyphenyl)ethenyl]phenol [Pterostilbene, reference compound]	100 ± 4.78	98.3 ± 5.21	
N.N.[Cl][Pt][Cl] [Cisplatin, reference compound]	> 100	> 100	
COc1cc(/C=C/c2ccc(OC(=O)C(C)(CO)CO)cc2)cc(OC)c1 [Compound 12, 4-(3,5-Dimethoxystyryl)phenyl-3-hydroxy-2-(hydroxymethyl)-2-methylpropanoate]			changes in body weight, food consumption and behavior vs untreated control ([2]; 25, 50 and 100 mg/kg PO QD×30): no obvious changes; blood analysis, 12-fed groups vs control group ([2]; total protein, albumin, creatinine, BUN, uric acid, glucose, 25-100 mg/kg QD×30): no significant difference; inhibitory effects on CAR tumor size and weight ([3]; 25, 50 and 100 mg/kg PO once daily for 30 days): dose- and time-dependent inhibitory effects; antitumor activity ([3]; lowest oral dose 25 mg/kg/day): Obvious antitumor activity; blood concentration of compound 12 [4]: not detected
(E)-4-(3,5-Dihydroxystyryl)phenyl 3-hydroxy-2-(hydroxymethyl)-2-methylpropanoate [Compound 20]	52 ± 2.6	50.3 ± 1.98	
(E)-4-(3-Acetoxy-5-((3-hydroxy-2-(hydroxymethyl)-2-methylpropanoyl)oxy) styryl)phenyl 3-hydroxy-2-(hydroxymethyl)-2-methylpropanoate [Compound 27]	122 ± 2.69	119 ± 2.19	
(E)-4-(3-Acetoxy-5-methoxystyryl)phenyl 3-hydroxy-2-(hydroxymethyl)-2-methylpropanoate [Compound 18]	169 ± 3.19	133 ± 2.45	
(E)-4-(3-Hydroxy-5-((3-hydroxy-2-(hydroxymethyl)-2-methylpropanoyl)oxy) styryl)phenyl 3-hydroxy-2-(hydroxymethyl)-2-methylpropanoate [Compound 25]	105 ± 1.98	113 ± 2.77	
(E)-5-(4-((3-Hydroxy-2-(hydroxymethyl)-2-methylpropanoyl)oxy)styryl)-1,3-phenylene diacetate [Compound 22]	103 ± 4.58	116 ± 3.96	
(E)-5-(4-((3-Hydroxy-2-(hydroxymethyl)-2-methylpropanoyl)oxy)styryl)-1,3-phenylene diacetate [Compound 23]	54.9 ± 2.59	114 ± 3.25	
(E)-5-(4-Hydroxystyryl)-1,3-phenylene bis(3-hydroxy-2-(hydroxymethyl)-2-methylpropanoate) [Compound 24]	90.4 ± 3.65	76.9 ± 3.22	
